Published values pooled from the literature.
Lines come from different studies, so protocols differ.

SMILES	tested on	test	system	conditions	endpoint	value
C=CCCCCCCCCC(=O)C(F)(F)P(=O)(O)O	Bacillus anthracis	microbial growth	STERNE34F2		MIC	> 200 µg/mL
COc1ccc2cc1Oc1cc(ccc1OC)CCC(N[C@@H]1CCCc3ccccc31)CCCC2 (stereo partly shown)	Streptococcus pyogenes	microbial growth, broth dilution	ATCC700294		MIC	> 100 µg/mL
CN1C(=O)CC(=O)N(c2ccccc2)c2cc(Cl)ccc21		MES seizures	rat	intraperitoneal	ED50	36.3 mg/kg
O=C(CCCCC1CCCCC1)CP(=O)(O)O	Bacillus anthracis	microbial growth	STERNE34F2		MIC	200 µg/mL
COC[C@@H](NC(C)=O)C(=O)NCc1ccc(OCc2ccccc2)cc1		MES seizures	rat	oral	ED50	< 10 mg/kg
O=C(CCCCC1CCCCC1)NP(=O)(O)O	Bacillus anthracis	microbial growth	STERNE34F2		MIC	> 200 µg/mL
CC1=NN(CNc2ccc(Cl)cc2)C(=O)C1=NNn1c(-c2ccccc2)nc2ccccc2c1=O	Vibrio cholerae	microbial growth, broth dilution		24 h	MIC	103 µM
CCCCCCCC/C=C\CCCCCCCCNC(=O)CP(=O)(O)O	Bacillus anthracis	microbial growth	STERNE34F2		MIC	0.1 µg/mL
CCCCCCCCCC#CCCCCC(=O)O	Leishmania infantum	parasite growth		promastigote	EC50	102 µM
CN[C@H](CC(C)C)C(=O)N[C@H]1C(=O)N[C@@H](CC(N)=O)C(=O)N[C@H]2C(=O)N[C@H]3C(=O)N[C@H](C(=O)N[C@H](C(=O)O)c4cc(O)cc(O)c4-c4cc3ccc4O)[C@H](O)c3ccc(c(Cl)c3)Oc3cc2cc(c3O[C@@H]2O[C@H](CO)[C@@H](O)[C@H](O)[C@H]2O[C@H]2C[C@](C)(N)[C@H](O)[C@H](C)O2)Oc2ccc(cc2Cl)[C@H]1O	Bifidobacterium	microbial growth, agar dilution		48 h	MIC	2 µg/mL
CCCC(=O)CP(=O)(O)O	Bacillus anthracis	microbial growth	STERNE34F2		MIC	100 µg/mL
CCOC(=O)Nc1ccc(NCc2ccc(F)cc2)cc1N		MES seizures	rat	intraperitoneal	ED50	4.01 mg/kg
CC1=NN(CNc2c(O)c(S(=O)(=O)O)cc3ccccc23)C(=O)C1=NNn1c(-c2ccccc2)nc2ccccc2c1=O	Vibrio cholerae	microbial growth, broth dilution		24 h	MIC	83.7 µM
OC[C@H]1O[C@@H](n2cnc3c(NC4CCCC4)ncnc32)[C@H](O)[C@@H]1O		MES seizures	rat	oral	ED50	> 10 mg/kg
CC1=NN(CNc2ccc(C(=O)O)cc2)C(=O)C1=NNn1c(-c2ccccc2)nc2ccccc2c1=O	Vibrio cholerae	microbial growth, broth dilution		24 h	MIC	50.5 µM
CC(=O)C1=C(O)C(CC(C)C)NC1=O (stereo not shown)	Stenotrophomonas maltophilia	microbial growth	ATCC13637		MIC	> 200 µg/mL
Cn1cnc2nc(NCc3ccc(Cl)c(Cl)c3)[nH]c(=O)c21	Bifidobacterium	microbial growth, agar dilution		48 h	MIC	> 32 µg/mL
O=C1NN=C(N=Cc2ccccc2)C1=NNn1c(-c2ccccc2)nc2ccccc2c1=O	Vibrio cholerae	microbial growth, broth dilution		24 h	MIC	114 µM
CC(C=CC(O)=C1C(=O)CNC1=O)=CC(C)C1OC2(C)OC(C(O)C=C2C)C1C (stereo not shown)	Bacillus anthracis	microbial growth	34F2		MIC	25 µM
